In paper PMC6034632 (Science translational medicine, 2017):
One block for each molecule: values may come before it. *1 amine or outer side, *2 acyl side, *3 side chain or, on linkers, in order; H or OH if unused. Where a SMILES comes first, the peptide text is derived from it. Bridges are numbered along the chain shown (N, C = ends). [ ]: non-standard residue; d: D form. The star is where a group is joined. Leu(3R-OH,Nα-propionyl) = CCC(=O)N[C@H](C(=O)*)[C@H](O)C(C)C; X1 = CC(C)[C@@H](O[*:3])[C@H](N[*:1])C(=O)[*:2]; NMeT = CN[C@H](C(=O)O)[C@@H](C)O; dPhLac = O=C(O)[C@H](O)Cc1ccccc1; NMeA = CN[C@@H](C)C(=O)O; NMeDha = C=C(NC)C(=O)O

Columns and labels:
[1] = tested on: capsaicin-evoked mechanical allodynia; test: Capsaicin-evoked mechanical allodynia in rat; format: in vivo; conditions: intrathecal
[2] = tested on: HEK293 / HEK-NK1R-GFP cells; test: Uptake and trafficking of tripartite probes; format: cell-based, human; conditions: effect of dynamin inhibitor
Method in brief: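 HEK293 or HEK-NK1R–GFP cells were incubated with Cy5-labelled cholestanol-conjugated probes, either continuously for 4 hours or as a 30 or 60 min pulse, washed and recovered 4 hours. NK1R-GFP cells received SP to drive receptor endocytosis. Localization to plasma membrane and RAB5A-RFP– or NK1R-GFP–positive endosomes was imaged, with or without dynamin inhibitor.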

[3] = tested on: plasma membrane cAMP (NK1R, HEK293 cells); test: FRET biosensor pmEpac2, SP-induced plasma membrane cAMP; format: cell-based, human; conditions: SP 1 nM
Method in brief: (§1)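 HEK293 cells expressed NK1R plus a genetically encoded FRET biosensor targeted to the cytosol, nucleus or plasma membrane (ERK, PKC or cAMP sensors). Ratiometric imaging followed time courses after SP, with the maximal signal set by a positive control. Responses were integrated as area under the curve.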

[4] = tested on: SP and CGRP release from dorsal spinal cord; test: Capsaicin-stimulated neuropeptide release from segments of dorsal spinal cord; conditions: segments of mouse dorsal spinal cord, n = 6 experiments
[5] = tested on: cytosolic ERK activity (NK1R, HEK293 cells); test: FRET biosensor CytoEKAR, SP-induced cytosolic ERK activity; format: cell-based, human; conditions: SP 1 nM
Method in brief: as §1

[6] = tested on: cytosolic cAMP (NK1R, HEK293 cells); test: FRET biosensor CytoEpac2, SP-induced cytosolic cAMP; format: cell-based, human; conditions: SP 1 nM
Method in brief: as §1

HEK-NK1R cells = test: Endocytosis of fluorescent Alexa Fluor 568–SP; format: cell-based, human
[7] = tested on: formalin nocifensive response; test: Nocifensive behavior after intraplantar formalin; format: in vivo, mouse; conditions: mice, intrathecal endocytosis inhibitors
[8] = tested on: pERK in lamina I/II dorsal horn neurons; test: Capsaicin-stimulated ERK phosphorylation in dorsal horn neurons in vivo; conditions: rat, intrathecal inhibitor, intraplantar capsaicin
[9] = tested on: nuclear ERK activity (NK1R, HEK293 cells); test: FRET biosensor NucEKAR, SP-induced nuclear ERK activity; format: cell-based, human; conditions: for SP stimulation of nuclear ERK: SP 1 nM, HEK293, NucEKAR
Method in brief: as §1

[10] = tested on: contralateral paw withdrawal; conditions: mouse, in vivo
[11] = tested on: NK1R endocytosis in HEK293 cells; test: BRET assay of SP-induced NK1R endocytosis; format: cell-based, human; conditions: SP 1 or 10 nM
Method in brief: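 NK1R C-terminally fused to RLUC8 was co-expressed in HEK293 cells with Venus-tagged KRAS (plasma membrane marker) or RAB5A (early endosome marker). Receptor proximity to each compartment was tracked as SP-induced BRET over time. Observations were in triplicate, n ≥ 3 experiments.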

motor behavior = conditions: mouse, in vivo
[12] = tested on: NK1R-IR endocytosis in spinal neurons; test: SP-induced NK1R-IR endocytosis in spinal cord slices; format: cell-based; conditions: rat spinal cord slices, SP 1 μM 5 min
lamina I/IIo neurons = test: EPSC induced by primary afferent stimulation; format: cell-based; conditions: n = 11 neurons
[13] = tested on: NK1R-positive neurons in lamina I of the dorsal horn; test: Cell-attached patch clamp recordings of SP-induced firing in spinal cord slices; format: cell-based, rat; conditions: for reduction of number of SP-stimulated action potentials: compared to controls; for inhibition of SP-induced firing time of lamina I neurons: slices preincubated with inhibitor, versus vehicle control
Method in brief: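 Cell-attached patch clamp recordings were made from second-order lamina I neurons in rat spinal cord slices. SP was applied at 1 μM for 2 min, then washed out. Slices were exposed to test compound for 60 min, washed, and challenged with SP 60 min later. Firing rate was taken as events per 2 min normalized to the 2-min rate, and duration as time to the last action potential. Six to 7 neurons per group.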

[14] = tested on: cytosolic PKC activity (NK1R, HEK293 cells); test: FRET biosensor CytoCKAR, SP-induced cytosolic PKC activity; format: cell-based, human; conditions: SP 1 nM
Method in brief: as §1

[15] = tested on: plasma membrane PKC activity (NK1R, HEK293 cells); test: FRET biosensor pmCKAR, plasma membrane PKC activity; format: cell-based, human; conditions: SP 1 nM
Method in brief: as §1

PKCα = conditions: cited from earlier work
[16] = tested on: capsaicin-induced mechanical allodynia; format: in vivo, mouse; conditions: mice, intrathecal injection 3 hours before intraplantar capsaicin
NK1R (HEK-NK1R cells) = NK1R (HEK-NK1R cells) (Homo sapiens, UniProt P25103); test: SP-stimulated Ca2+ signaling; format: cell-based; conditions: 10 nM antagonist
NK1R (HEK-NK1R cells), sequence (P25103 whole entry, species assumed): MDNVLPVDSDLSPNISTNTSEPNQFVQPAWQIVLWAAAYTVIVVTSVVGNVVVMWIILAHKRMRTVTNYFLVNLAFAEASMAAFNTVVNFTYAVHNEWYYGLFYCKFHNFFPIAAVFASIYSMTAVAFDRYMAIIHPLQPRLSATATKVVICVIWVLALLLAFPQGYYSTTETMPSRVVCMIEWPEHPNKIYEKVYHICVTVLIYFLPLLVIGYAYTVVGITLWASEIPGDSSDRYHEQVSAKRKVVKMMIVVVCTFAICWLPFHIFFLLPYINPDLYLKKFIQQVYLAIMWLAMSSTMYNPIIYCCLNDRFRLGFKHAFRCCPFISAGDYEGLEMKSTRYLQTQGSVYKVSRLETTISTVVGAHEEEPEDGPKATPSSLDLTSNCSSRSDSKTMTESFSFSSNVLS

[17] = tested on: CFA-induced mechanical hyperalgesia; test: CFA-induced mechanical hyperalgesia, von Frey; format: in vivo, mouse; conditions: mice, intrathecal 36 hours after intraplantar CFA
Method in brief: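 Mice received intraplantar CFA; 36 hours later test compound was given intrathecally. Mechanical hyperalgesia was read as von Frey filament withdrawal responses of the CFA-injected paw over the following hours. Groups were compared to control by ANOVA with Dunnett's test.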

[18] = tested on: NK1R-IR in lamina I neurons; test: NK1R endocytosis in spinal neurons in vivo after intraplantar capsaicin; conditions: rat, intraplantar capsaicin alone (vehicle-treated control 80.7 ± 1.6), 10 min
[19] = Degradation by membranes prepared from spinal cord; format: in vitro ADME, mouse
[20] = rat spinal cord slices, SP 1 μM 2 min

- withdrawal responses of the contralateral paw [10]: did not affect
Molecule: O=C(N/N=C/c1cc(O)c(O)cc1O)c1cc2ccccc2cc1O [Dy4, Dyngo-4a]
- capsaicin-evoked mechanical allodynia in rat [1]: inhibited capsaicin-evoked mechanical allodynia
- uptake of Chol-conjugated tripartite probes [2]: inhibited uptake
- SP activation of plasma membrane cAMP [3]: did not affect
- capsaicin-stimulated release of SP or CGRP [4]: did not affect
- SP activation of cytosolic ERK [5]: did not affect
- SP stimulation of cytosolic cAMP [6]: abolished
- endocytosis of fluorescent Alexa Fluor 568–SP (HEK-NK1R cells): inhibited endocytosis
- nocifensive response to intraplantar formalin [7]: blunted both the early (noninflammatory) and late (inflammatory) phases
- capsaicin-stimulated ERK activation in spinal neurons [8]: prevented capsaicin-stimulated ERK activation
- SP stimulation of nuclear ERK [9]: abolished
- SP-induced NK1R endocytosis [11]: inhibited NK1R endocytosis
- rotarod latency (motor behavior): did not affect
- SP-stimulated NK1R-IR endocytosis in spinal neurons [12]: inhibited NK1R endocytosis
- generation of excitatory postsynaptic currents (EPSCs) (lamina I/IIo neurons): did not affect
- initial onset of SP-induced firing [13, 20]: did not affect the initial onset
- sustained SP-induced firing (firing rate and firing time) [13, 20]: prevented the sustained response
- SP-induced firing rate (events per 2 min, normalized to rate at 2 min) ([13]; rat spinal cord slices, SP 1 μM 2 min, endocytosis inhibitor): 342.1 ± 120.7 events per 2 min
- SP stimulation of cytosolic PKC [14]: abolished
- plasma membrane PKC activity [15]: amplified plasma membrane PKC activity

Molecule: O=C(O)CN(CCOCCOCCN(CC(=O)O)CC(=O)O)CC(=O)O [EGTA]
- SP stimulation of cytosolic cAMP [6]: prevented SP generation of cytosolic cAMP
- SP stimulation of cytosolic PKC [14]: prevented activation of cytosolic PKC

Molecule: CN(C)CCCn1cc(C2=C(c3c[nH]c4ccccc34)C(=O)NC2=O)c2ccccc21 [GF109203X]
- inhibiting PKCα (PKCα): 4 % control
- SP stimulation of cytosolic cAMP [6]: prevented SP generation of cytosolic cAMP
- reduction of number of SP-stimulated action potentials [13]: 61 ± 15%
- inhibition of SP-induced firing time of lamina I neurons [13]: 56.8 ± 8.2%

- % inhibition against 1 nM SP, Ca2+ signaling (NK1R (HEK-NK1R cells)): 40.8 ± 8.9%
Molecule: FC(F)(F)c1cc(CO[C@H]2CCCN[C@H]2c2ccccc2)cc(C(F)(F)F)c1 [L-733,060]
- capsaicin-evoked mechanical allodynia [16]: antinociceptive only at 1 hour

- withdrawal responses of the contralateral paw [10]: did not affect
Molecule: O=C1NC(=NS(=O)(=O)c2cccc3ccccc23)S/C1=C\c1ccc(Br)cc1 [PS2, Pitstop-2]
- SP activation of plasma membrane cAMP [3]: did not affect
- capsaicin-stimulated release of SP or CGRP [4]: did not affect
- SP activation of cytosolic ERK [5]: did not affect
- SP stimulation of cytosolic cAMP [6]: abolished
- endocytosis of fluorescent Alexa Fluor 568–SP (HEK-NK1R cells): inhibited endocytosis
- nocifensive response to intraplantar formalin [7]: blunted both the early (noninflammatory) and late (inflammatory) phases
- capsaicin-stimulated ERK activation in spinal neurons [8]: prevented capsaicin-stimulated ERK activation
- SP stimulation of nuclear ERK [9]: abolished
- SP-induced NK1R endocytosis [11]: inhibited NK1R endocytosis
- rotarod latency (motor behavior): did not affect
- SP stimulation of cytosolic PKC [14]: abolished
- plasma membrane PKC activity [15]: amplified plasma membrane PKC activity

Molecule: CC(C)Oc1cccc(CC(=O)N2CCC[C@@](CC[N+]34CCC(c5ccccc5)(CC3)CC4)(c3ccc(Cl)c(Cl)c3)C2)c1.[Cl-] [SR140,333]
- SP-induced nuclear ERK (endosomal NK1R) 4 hours after pulse ([9]; pulse-incubated 30 min, washed, SP 4 hours later): unable to effectively inhibit persistent NK1R signaling in endosomes
- CFA mechanical hyperalgesia [17]: minor

Molecule: N#CC(=C(/N)Sc1ccccc1N)/C(C#N)=C(/N)Sc1ccccc1N [U0126]
- reduction of number of SP-stimulated action potentials [13]: 84 ± 5%
- inhibition of SP-induced firing time of lamina I neurons [13]: 67.5 ± 8.3%

Molecule: COc1ccc2c(c1)CC[C@@H]1[C@@H]2CC[C@]2(C)[C@@H](NCCCCCCN3C(=O)C=CC3=O)CC[C@@H]12 [U73122]
- SP stimulation of cytosolic PKC [14]: prevented activation of cytosolic PKC

Molecule: C=C1C(=O)N[C@@H](C)C(=O)N(C)[C@@H](C)C(=O)N[C@@H]([C@H](OC(=O)[C@@H](NC(=O)CC)[C@H](O)C(C)C)C(C)C)C(=O)N(C)[C@@H]([C@@H](C)OC)C(=O)O[C@H](C(C)C)[C@H](NC(C)=O)C(=O)O[C@H](Cc2ccccc2)C(=O)N1C [UBO-QIC] (Ac-[X1][dPhLac][NMeDha]A[NMeA][X1](Leu(3R-OH,Nα-propionyl))[NMeT](Me); ester 1-C)
- SP stimulation of cytosolic cAMP [6]: prevented SP generation of cytosolic cAMP
- SP stimulation of nuclear ERK [9]: prevented SP activation of nuclear ERK
- SP-induced NK1R endocytosis [11]: did not affect NK1R endocytosis
- SP stimulation of cytosolic PKC [14]: prevented activation of cytosolic PKC

Molecule: COc1cc(CNC(=O)CCCC/C=C/C(C)C)ccc1O [capsaicin]
- % NK1R-IR within 0.5 μm of plasma membrane [18]: 42.1 ± 5.6%

Molecule: substance P [SP]
- degradation by spinal cord membranes [19]: rapidly degraded
